# Source: PubChem BioAssay (Columbia University Molecular Screening Center)
# Many of the other results were omitted from the sample, so hits are more common in it than they were.
# Insulin prom act = TRM-6 insulin promoter activation. TRM-6 cells (human fetal islet line), insulin promoter eGFP reporter, imaging; plate-scaled: unstimulated 0, stimulated control 100. 130,000 tested, 0.81% active. activation, % at 2 µM;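 active = activation at 2 µM above a set limit, confirmed on inspection of the cell images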;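 note: share of cells whose green reporter signal exceeds an intensity cutoff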
#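 Assay system: TRM-6 human fetal islet cells, insulin promoter–eGFP reporter; Also added: 0.75 µM tamoxifen as reporter inducer; Schedule: 15 h tamoxifen pre-treatment, 48 h compound treatment at 37 °C; Signal: fixed-cell fluorescence microscopy, eGFP plus Hoechst; Read-out: percent activation from GFP-positive cell fraction; Control set: stimulated and unstimulated wells.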
# An asterisk follows results filed as active; [ ] = dose if it differs, or a comment.
SMILES,Insulin prom act
O=C(Cc1cccs1)Nc1ccc(S(=O)(=O)N2CCCCC2)cc1,5.6
CCC12CN3CCN(CC(C3)/C1=N\NC(=O)c1ccc(C(C)(C)C)cc1)C2,-6.9
COc1ccccc1NC(=O)c1ccccc1-c1nc(-c2ccccc2OC)no1,400.0*
CC1=CC(C)(C)n2c(O)c(N=N)c3cc(C)cc1c32,-6.1
O=C1c2ccccc2C(=O)N1CC(O)CN1CCOCC1 (stereo not drawn),533.3*
O=c1oc2cc(Cl)ccc2n1CSc1nc2ccccc2s1,-3.1
CCC(NC(=O)NCCCn1ccnc1)(C(F)(F)F)C(F)(F)F,-3.6
Cc1cc(=O)oc(C)c1C(=O)NCc1c(F)cc(F)cc1F,136.4*
C/C(=N\NC(=O)c1cccc(Cl)c1)c1cccc(NC(=O)C(C)C)c1,2.7
O=C(O)CC(c1ccccc1)c1ccccc1,0.0
O=C(CSc1nnc(-c2ccco2)n1CC1CCCO1)NC1CCCC1 (stereo not drawn),-6.9
CC1CCN(CC(O)COC2CC(C)CCC2C(C)C)CC1 (stereo not drawn),542.9*
Cc1ccc(C)c(NC(=O)Cn2nnc(C(=O)NCc3cccs3)c2N)c1,-3.6
CC(c1n[nH]c(=S)n1-c1ccc(F)cc1)N1CCCCC1 (stereo not drawn),2.4
O=c1cc(NS(=O)(=O)c2ccccc2)nc(SCc2ccc(Cl)cc2)[nH]1,-7.9
Cc1ccc(NC(C)c2cc(Cl)ccc2O)cc1 (stereo not drawn),3.4
CCNC(=O)c1c(C)nc2ccccn12,0.0
Cc1ccc2sc(-c3ccc(NC(=O)/C=C\C(=O)O)cc3)nc2c1,-2.7
COc1cccc(/C(O)=C2/C(=O)C(=O)N(CCN3CCOCC3)C2c2cccnc2)c1 (stereo not drawn),530.8*
CC(C)Cn1c(SCC(=O)N2CCCCC2)nc2ccccc2c1=O,268.8
N#C/C(=C\C1=C(N2CCOCC2)C(=C\c2ccc(Cl)cc2)/CC1)C(=O)Nc1ccccc1F,614.3*[fluoresces]
CCN(CC)CCn1c(OC)cc(=O)[nH]c1=O,500.0*
Cc1cnc2cc([N+](=O)[O-])ccc2n1,6.7
O=C(COc1ncnc2ccccc12)NCCc1ccc(F)cc1,0.0
Cc1c(Cl)cccc1NCC(=O)NN=C1CCCC1,336.8*
SMILES,Insulin prom act
CN1CC=C2C(C#N)=C(N)C(C#N)(C#N)[C@H](c3cccc(Cl)c3)C2C1 (stereo partly drawn),7.1
O=C(NC1CCCCC1)C(c1ccncc1)N(CC1CCCO1)C(=O)C(F)(F)F (stereo not drawn),-90.0
Cc1nc(S(=O)(=O)N2CCOCC2)c(C#N)c(C)c1Cl,0.0
O=C(CCSCCC(=O)Nc1ccccc1F)Nc1ccccc1F,6.7
CCOC(=O)C1CCCN(C(=O)c2cccs2)C1 (stereo not drawn),168.8
CCOC(=O)c1cnn2cc(-c3[nH]ncc3[N+](=O)[O-])cnc12,0.0
Cc1cc(Nc2ccccc2)n(CCO)n1,542.9*
CCc1cc[n+](-c2nc3ccccc3nc2[N-]S(=O)(=O)c2ccc(Br)s2)cc1,-7.7
COc1ccc(N2CCN(C(=O)C34CCC(C)(C(=O)C3)C4(C)C)CC2)cc1 (stereo not drawn),-5.7
CC(C)(C)C(=O)NC(=S)NNC(=O)C(c1ccccc1)c1ccccc1,0.0
O=C(NCc1ccc2c(c1)OCO2)c1ccc(C2SCC(=O)N2Cc2ccco2)cc1 (stereo not drawn),-22.2
O=C(COc1ccc(S(=O)(=O)N2CCCC2)cc1Cl)NCc1ccc2c(c1)OCO2,-5.3
O=C(NCc1cccnc1)C(=O)NCC1OCCN1S(=O)(=O)c1ccccc1 (stereo not drawn),7.3
Cc1cccc(C)c1NC(=O)Cn1nnnc1N,0.0
CC(C)CCNC(=O)CCn1c(=S)oc2ccccc21,0.0
O=C(NCCCn1ccnc1)C(=O)Nc1ccccc1,126.7
COc1ccc(N(CC(=O)NCCSCc2c(F)cccc2Cl)S(C)(=O)=O)cc1OC,6.7
COc1cccc(NC(=O)CN(c2cccc(F)c2)S(C)(=O)=O)c1,443.8*
COc1ccc(CCNC(=O)C2CCC(=O)N2CCc2ccccc2)cc1OC (stereo not drawn),-3.7
CC(C)Cc1nc(N2CCN(C(=O)c3ccco3)CC2)c(C#N)c2c1CCC2,-8.3
CCOc1cccc(CN2CCN(Cc3ccc(C)o3)C(CCO)C2)c1O (stereo not drawn),0.0
O=C(CCl)N(c1ccc(Cl)cc1)c1c[nH]c2ccccc12,257.1*
CCN(CC)c1ccc(C(=O)NC(=S)N2CCN(Cc3ccc4c(c3)OCO4)CC2)cc1,123.3
COc1ccccc1-c1noc(-c2ccccc2C(=O)Nc2ccccc2)n1,-71.4
COc1ccc2c(-c3ccccc3)cc(SCC(=O)NC(N)=O)nc2c1,8.3
SMILES,Insulin prom act
O=c1oc2ccc(Br)cc2cc1S(=O)(=O)c1ccc(F)cc1,8.1
CC(=O)c1ccc(NC(=O)NCc2ccc(F)cc2)cc1,326.3*
COC(=O)CCN(C(=O)c1ccc(OC(C)=O)cc1)c1ccccn1,75.7*
C=C(C)c1cccc(C(C)(C)NC(=O)N2CCN(c3ccccc3OC)CC2)c1,-7.7
CC(C)N1C(=O)CCC1C(=O)NCc1cccs1 (stereo not drawn),0.0
CC(C)NC(=O)C1CCCN(S(=O)(=O)c2cccs2)C1 (stereo not drawn),9.1
CN1C(=O)/C(=C/c2ccccc2OCc2ccccc2F)NC1=S,4.7
O=C(COc1cc(Cl)c(Cl)cc1Cl)NC(=O)Nc1ccc2c(c1)OCCO2,-3.7
CCNc1nc(NCC)nc(SCCOc2ccc(C)cc2)n1,0.0
O=C(Nc1ccc(OCC(F)(F)C(F)F)cc1)c1ccncc1,-5.9
COc1ccc(N2C(=O)CC(SCC(=O)O)C2=O)cc1 (stereo not drawn),437.5*
CCN(CC(=O)NC(C)(C)C)C(=O)c1ccc(Br)cc1,0.0
CCOc1ccc(-n2c(=O)c3c4c(sc3n(CC(=O)NCC3CCCO3)c2=O)CCC4)cc1 (stereo not drawn),0.0
COc1ccc(C(C(=O)Nc2ccc(C(C)C)cc2)N(Cc2ccco2)C(=O)CC2NC(=O)NC2=O)cc1 (stereo not drawn),0.0
CC(C)(CCl)C(=O)Nc1ccc(C(F)(F)F)cc1,-84.6
Cc1oc(-c2ccc(Cl)cc2)nc1CN1CCC(C(=O)NCc2cccs2)CC1,-2.8
CCCS(=O)(=O)N1CCN=C1SCc1ccc(C)cc1,0.0
COc1ccc(C2C(C(C)=O)=C(Nc3ccccc3)CC(C)(O)C2C(C)=O)cc1OC (stereo not drawn),215.4
Cc1ccc(C)c(NC(=O)COC(=O)CNC(=O)c2ccccc2Cl)c1,0.0
O=c1c2oc3ccccc3c2[nH]c(=S)n1-c1ccc(F)cc1,0.0
COc1ccc2c(-c3ccccc3)cc(SCC(=O)N(C)C)nc2c1,-8.1
CC1CCC(C(C)C)C(OC(=O)CSc2nnc(N)s2)C1 (stereo not drawn),5.6
O=C(NCCCn1ccnc1)c1cccc(S(=O)(=O)NCc2ccccc2)c1,400.0*
CN(c1cccc(NC(=O)COc2ccc(Cl)cc2Cl)c1)S(C)(=O)=O,-5.6
C/C(=N\N1CCN(c2ccc(Cl)cc2)CC1)c1cccs1,9.4
O=C(O)c1ccccc1C(=O)N1CCN(C(=O)c2ccccc2Cl)CC1,6.7
Cc1cc(C)n(-c2cc(N3CCN(S(=O)(=O)c4ccc(Cl)cc4)CC3)ccc2[N+](=O)[O-])n1,3.3
COc1cc(C(=O)N[C@H](C(=O)NC(C)C23CC4CC(CC(C4)C2)C3)C(C)C)cc(OC)c1OC (stereo partly drawn),-2.9
